The record followed here is ChEMBL document CHEMBL1124175, “Stereoisomers of allenic amines as inactivators of monoamine oxidase type B. Stereochemical probes of the active site” (J Med Chem, 1988).

Data set [1] addresses T1, Amine oxidase [flavin-containing] B (Bos taurus, UniProt P56560).
T1 sequence (P56560 whole entry): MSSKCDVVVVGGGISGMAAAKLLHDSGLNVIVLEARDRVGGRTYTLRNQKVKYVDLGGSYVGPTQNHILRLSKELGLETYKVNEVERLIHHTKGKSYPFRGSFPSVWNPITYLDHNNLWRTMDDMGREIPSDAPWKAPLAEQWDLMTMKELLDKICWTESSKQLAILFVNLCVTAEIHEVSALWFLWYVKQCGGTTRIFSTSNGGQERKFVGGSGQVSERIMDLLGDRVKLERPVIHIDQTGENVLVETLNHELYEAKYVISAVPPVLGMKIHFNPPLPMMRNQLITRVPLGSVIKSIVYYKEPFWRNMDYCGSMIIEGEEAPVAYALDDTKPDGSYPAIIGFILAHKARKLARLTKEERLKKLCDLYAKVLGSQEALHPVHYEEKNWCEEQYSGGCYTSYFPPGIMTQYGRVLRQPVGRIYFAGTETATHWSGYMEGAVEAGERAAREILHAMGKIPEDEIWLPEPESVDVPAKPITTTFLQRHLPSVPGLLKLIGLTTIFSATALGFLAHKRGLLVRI
Description: Inhibitory activity against Monoamine Oxidase B of Bovine liver in competitive inhibition assay at 25 degree C (pH=7.4).

Data set [2] addresses T2, Amine oxidase [flavin-containing] B (Rattus norvegicus, UniProt P19643).
T2 sequence (P19643 whole entry): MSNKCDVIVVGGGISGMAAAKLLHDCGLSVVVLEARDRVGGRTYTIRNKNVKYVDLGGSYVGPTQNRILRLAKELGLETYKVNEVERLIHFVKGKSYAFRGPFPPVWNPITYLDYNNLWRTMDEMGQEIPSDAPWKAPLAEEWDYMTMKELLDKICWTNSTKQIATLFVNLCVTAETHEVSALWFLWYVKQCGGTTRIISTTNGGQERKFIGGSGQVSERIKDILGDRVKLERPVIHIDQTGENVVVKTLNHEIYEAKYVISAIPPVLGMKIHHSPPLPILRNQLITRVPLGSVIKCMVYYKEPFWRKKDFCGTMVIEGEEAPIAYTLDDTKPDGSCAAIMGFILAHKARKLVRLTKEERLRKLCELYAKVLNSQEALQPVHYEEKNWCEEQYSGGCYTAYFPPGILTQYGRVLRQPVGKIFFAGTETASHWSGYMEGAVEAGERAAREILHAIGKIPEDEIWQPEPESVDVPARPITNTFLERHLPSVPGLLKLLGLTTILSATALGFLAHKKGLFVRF
Description: Competitive inhibition of Rat liver Monoamine Oxidase B at 37 degree C (pH= 7.4).

In data set [3] the target is T1, Amine oxidase [flavin-containing] B. Description: In vitro inhibition of bovine monoamine oxidase B. The procedure, abridged:
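Beef liver mitochondrial MAO was purified and assayed spectrophotometrically in 67 mM potassium phosphate, pH 7.2, at 25 °C. MAO (0.002 unit) was run with benzylamine hydrochloride (100, 200, 300 or 400 µM) and inhibitor at various concentrations. Initial rates of benzaldehyde formation were read at 250 nm, four replicates per combination, and competitive Ki was fitted from the initial rates.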

The species named for the next data set is Bos taurus. Description: Competitive inhibition of Bovine liver MAO-B at […]. Type of data set: functional.
Data set [4] addresses T1, Amine oxidase [flavin-containing] B. Description: Kinetic parameter for the time dependent inhibition of Bovine liver Monoamine Oxidase B at 25 degrees C (pH= 7.4). The conditions noted are these: cattle; for kinact: read-out: k2 (converted). Put shortly: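 Purified beef liver mitochondrial MAO (0.02 unit) was preincubated at 25 °C in 50 mM potassium phosphate, pH 7.4, with allenic amine (1 µM-10 mM). Aliquots taken over time were assayed in duplicate for residual activity against benzylamine at 250 nm. kobsd came from nonlinear fit to E = E0 exp(-kobsd t) + E∞, and k2 and Ki by Kitz-Wilson analysis. For slow inactivators, k2 came from kobsd at one concentration plus a separately measured competitive Ki.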

For data set [5], the target named is T2, Amine oxidase [flavin-containing] B. Description: Competitive inhibition of Rat liver Monoamine Oxidase B at 30 degree C (pH= 7.2).

Consider `CN[C@H](C)c1ccccc1`, for which, in data set [1], the inhibition constant Ki was found to be 630 µM. On the same count and under the same terms, with `CN[C@@H](C)c1ccccc1` the figure was 1600 µM. As to `CN[C@H](C)Cc1ccccc1`, the inhibition constant (Ki) in data set [2] came out at 550 µM; in data set [1], 800 µM. Consider `C[C@@H](N)c1ccccc1`, for which the Ki in data set [3] came out at 190 µM. For the compound `C[C@H](N)c1ccccc1`, the inhibitory constant (Ki) in data set [1] is 520 µM; in the data set listed under Bos taurus it was 150 µM. In data set [1], `CN[C@@H]1CCCc2ccccc21` had a Ki of 12 µM. Still for that read-out and setting: the result for `CN[C@H]1CCCc2ccccc21` reads 1.4 µM.

With `CC=C=CCN(C)[C@@H](C)c1ccccc1` (mixture of isomers), the k2 in data set [4] came out at 0.012 min⁻¹. Besides, the affinity in data set [3], expressed as Ki, was 2600 µM. On the same counts, the results for `CC=C=CCN(C)[C@H]1CCCc2ccccc21` (mixture of isomers) are 0.012 min⁻¹ and 150 µM. With `CC=C=CCN(C)[C@@H]1CCCc2ccccc21` (mixture of isomers), the k2 in data set [4] was 0.13 min⁻¹. In data set [3], the Ki turned out to be 250 µM. Turning to `CC=C=CCN(C)C[C@H](C)c1ccccc1` (mixture of isomers), the kinact in data set [4] is 0.00015 s⁻¹. Besides, the inhibition constant (Ki) in data set [3] was found to be 180 µM. As for `CC=C=CCN(C)C[C@@H](C)c1ccccc1` (mixture of isomers), the kinact in data set [4] is 0.000117 s⁻¹. In data set [3], affinity was put at a Ki of 690 µM.

Consider `CC=C=CCN(C)[C@H](C)c1ccccc1` (mixture of isomers), for which the kinact in data set [4] is 0.00733 s⁻¹. Besides, affinity in data set [3] was put at a Ki of 1800 µM. As for `CC=C=CCN(C)[C@@H](C)c1ccccc1` (stereo in doubt), the kinact in data set [4] is 0.000117 s⁻¹. The same compound showed an inhibition constant (Ki) in data set [3] of 1100 µM. In turn, `CC=C=CCN(C)[C@H]1CCCc2ccccc21` (stereo in doubt) yielded a k2 in data set [4] of 0.0006 min⁻¹. In data set [3], this compound returned a Ki of 150 µM.

In the case of `CC=C=CCN(C)[C@@H]1CCCc2ccccc21` (stereo in doubt), in data set [4], the k2 worked out at 0.8 min⁻¹. For the same compound, the affinity in data set [3] corresponds to a Ki of 200 µM. The like results for `CC=C=CCN(C)[C@H](C)c1ccccc1` (stereo in doubt) were, in that order, 0.61 min⁻¹ and 730 µM.

`CC=C=CCN(C)C` (stereo in doubt; 1 (R)): the kinact in data set [4] was 0.00367 s⁻¹. Further, in data set [3], the affinity corresponds to a Ki of 59 µM. On to `CC=C=CCN(C)C` (stereo in doubt; 1 (S)), for which the k2 in data set [4] worked out at 0.29 min⁻¹. For the same compound, the Ki in data set [3] came out at 100 µM. On the same counts, the results for `CC=C=CCN(C)Cc1ccccc1.O=C(O)C(=O)O` (stereo in doubt; 2 (R)) are 1 min⁻¹ and 200 µM. In data set [4], `CC=C=CCN(C)Cc1ccccc1.O=C(O)C(=O)O` (stereo in doubt; 2 (S)) had a k2 of 0.16 min⁻¹. In addition, the Ki in data set [3] came to 820 µM. The like results for `CC=C=CCN(C)CCc1ccccc1` (stereo in doubt; 4 (R)) were, in that order, 0.99 min⁻¹ and 430 µM. For `CC=C=CCN(C)CCc1ccccc1` (stereo in doubt; 4 (S)), the k2 in data set [4] worked out at 0.13 min⁻¹. The compound also yielded a Ki in data set [3] of 650 µM. Consider `C[C@H](N)Cc1ccccc1` [DEXTROAMPHETAMINE], for which the figures for the Ki in data set [2], in data set [1] and in data set [5] were 160 µM, 300 µM and 580 µM, respectively. The like results for `C[C@@H](N)Cc1ccccc1` [LEVAMFETAMINE] were, in that order, 180 µM, 380 µM and 760 µM. Regarding `CN[C@@H](C)Cc1ccccc1` [METHAMPHETAMINE], the Ki in data set [2] amounted to 270 µM; in data set [1] it was 550 µM.

By Ki is commonly meant the equilibrium dissociation constant of an inhibitor or competing ligand from its target. High values mean lower affinity, low ones higher affinity.
